# Results as given in the EternaBench riboswitch data.
# System: MS2 coat protein
# Assay: apparent Kd, MS2 coat protein; higher = weaker binding; RNA-MaP array; FMN 200 µM where present
# Summary of the method: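 Each design was made on Illumina sequencing-chip clusters by stalled E. coli RNA polymerase and titrated with SNAP-549-labelled MS2 coat protein from 0.7 or 1.5 nM, doubling to 3 µM, in the absence and then the presence of constant ligand. The buffer was 100 mM Tris-HCl pH 7.5, 80 mM KCl, 4 mM MgCl2, BSA, DTT, yeast tRNA and Tween-20. The apparent Kd is the median of filtered per-cluster fits of binding curves, with green signal normalised to red-channel RNA signal and control-cluster median Fmax.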
# [1] = designed as: OFF switch for flavin mononucleotide, no ligand
# [2] = ligand present: flavin mononucleotide, designed as: OFF switch for flavin mononucleotide
# [3] = designed as: ON switch for flavin mononucleotide, no ligand
# [4] = ligand present: flavin mononucleotide, designed as: ON switch for flavin mononucleotide
Sequence,apparent Kd [1] [nM],apparent Kd [2] [nM],apparent Kd [3] [nM],apparent Kd [4] [nM]
AAUAUAAAGAGCUGGAACCUAAUAACAUGAGGAUCACCCAUGUAGGAUAUCAGCACGAUAAGUGCUGAGAAGGACAUCCAGCUC,14.7,14.8,–,–
AAUAUAAGAGCUGGCUCUAAAAGAACAUGAGGAUCACCCAUGUAGGAUAUCAGCACGAUAAGUGCUGAGAAGGACAACCAGCUC,16.7,15.7,–,–
AAUAUACAUGAGGAUCACCCAUGUUUUGGUGCAUGAGGAUAUAAAAACAAUUACAUAAAGUUAGAAGGCAUGAAUA,–,–,54.9,47.9
AAUAUGAGCUGGAAUAUAAACCUCACAUGAGGAUCACCCAUGUAGGAUAUCAGCACGAUAAGUGCUGAGAAGGACAACCAGCUC,15.1,17.1,–,–
AAUAUGAGCUGGUAUAUAAACCUCACAUGAGGAUCACCCAUGUAGGAUAUCAGCACGAUAAGUGCUGAGAAGGACAUCCAGCUC,15.4,17.8,–,–
AAUAUGUUGCAGAAGGCCAUGUUGUGGUAGUGCCUCAUGACAUGAGGAUCACCCAUGUCUGUGAUGGAGGAUAUGCAAUAUAUU,8.15,37,–,–
AAUAUUUAUUGAGGAUAUUCAUACACUGUAUACGGAGAAGGCAAUCAAUCAUGAGGACAUGAGGAUCACCCAUGUUGUGACCAU,–,–,10.7,9.69
AAUAUUUUUUGAGGAUAUUCAUACACUGUAUACGGAGAAGGCAAACAAUCAUGAGGACAUGAGGAUCACCCAUGUUGUGACCAU,–,–,20.1,12.8
AAUCAUGUCCGAGGAUAUCUGGAAACAUUUUCAAGAGAAGGCGGACAUGAGGAUCACCCAUGUCUCUCCUCAUCAACUACAAAU,14.6,89,–,–
AAUCCACAUGAGGAUCACCCAUGUCAGGAAAUGACAGGAUAUAGCGAAAAAAAAAAAAAGCUAGAAGGGUCUAAUU,–,–,175,67.5
AAUGCCAAUGAAGGAUAUACAAACAUGAGGAUCACCCAUGUGUCUUUCGUGUAAGUGGAAUUCGCGUAGAAGGUCAUUGACAUA,38.3,22.3,–,–
AAUGGCGUGAUAACGCUAAUUAAAACAUGAGGAUCACCCAUGUAGGAUAUCCUACCGAAAUGGUAGGAGAAGGACAAGCAAUGA,33.4,27.7,–,–
AAUGUAUCCUCGGGAUCCACAUGAGGAUCACCCAUGUAGACUCAGGAUAUCCAAUGCGUUGGCAGGGAGAAGGGAGCUCGCAUG,33.7,38.7,–,–
AAUGUGUGUCGAGGAUAUAUAACAUGACAACAAACACAUACAUGAGGAUCACCCAUGUCCCAUGUAUAGAAGGCGAUGUGUGUG,–,–,219,434
AAUGUUUGAUUCCACUUAUACAUGAGGAUCACCCAUGUUAUCGAGGAUAUGCAUUAGAGUGUUUAGCAGAAGGCGAUGUAAUUU,6.74,17.5,–,–
AAUUAAUUAAUUAAUUGGACGAUACAUGAGGAUCACCCAUGUAAGGAUAUGCAGUGGAAUACACUGCAGAAGGUACAUACGUCC,15.4,25.5,–,–
AAUUAUUAUUGAGGAUAUCGUAUUGAAACAAUACGAGAAGGCGGUAUAAACAUGAGGAUCACCCAUGUGAGCCUGAUGCUUAUG,28.4,58.9,–,–
AAUUAUUUACAGAAGGAGUAAGAUUAUGUAUUACUAGGAUAUGUUCACAUGAGGAUCACCCAUGUACUAGUUGGUUUUUUAUGU,10.5,17.1,–,–
AAUUCACAUGAGGAUCACCCAUGUCAGGAUAUGGUUUCACGUGUUUCGGUGCGUGAGGCCAGAAGGGACAGCUA,58.4,87,–,–
AAUUCGGCAGGAUAUACAUGAGGAUCACCCAUGUAAAUUUUUCGUUUAACUUGAAUGUGUAGAAGGGCCAUUUA,–,22.6,–,–
AAUUGACACGUAGGAUAUCGAUCUAUAUUAACUCGAGAAGGACGUACAUGAGGAUCACCCAUGUUUAAUGGAGUAGAUAAGUUG,102,289,–,–
AAUUUACAGCUAGGAUAUACAUGAGGAUCACCCAUGUAAUCAUAUGAUGUUAUCAUUGUAUGAGUGUAGAAGGAGCAAAUAAGA,7.72,6.34,–,–
ACAAAUGGAGGAUAUACAUGAGGAUCACCCAUGUUUAUCCUACAUAUGUGAUACUCAUGUAGAAGGCCAUAUGA,12.7,12.5,–,–
ACAAAUUAGUGAGGAUAUGCAUAAUUUAUAACUGCAGAAGGCACAAACCUCAAGACAUGAGGAUCACCCAUGUGGAAUAUAGAU,73,182,–,–
ACAAGAUCAGGAUAUACAUGAGGAUCACCCAUGUAUAUCAAAAAAGGGCUUUCUACAUGUAGAAGGGAUCUUGU,13.9,11.8,–,–
ACAAGGCAUGUAGGAUAUCCAUUGCGUCGCGAUGGAGAAGGACAACACACAUGAGGAUCACCCAUGUGAUCACCCAUGUCGUGU,356,418,–,–
ACACAUGAGGAUCACCCAUGUACUCGACACAUUCAUUGGGCACAGGAUAUACGGUGAAGUCUUUCGUAGAAGGGUGCUAGUGUG,–,–,84,18.4
ACACAUGUCCGAGGAUAUCUGAGAUCAUUUUCAAGAGAAGGCGGACAUGAGGAUCACCCAUGUCUCUCCUCAUCAACUCCAAAU,8.06,49.2,–,–

Sequence,apparent Kd [1] [nM],apparent Kd [2] [nM],apparent Kd [3] [nM],apparent Kd [4] [nM]
ACACCACAUGAGGAUCACCCAUGUAAAGCGUAGCAAGGAUAUGGGCACGGAUAAUUCCGAUCAGAAGGUGUAACGU,–,–,51.2,118
ACACUACAUGAGGAUCACCCAUGUCAGGAUAUCGAUAUCACAACUCAUCAACCUCACUCGAGAAGGGACACAUA,24,23.8,–,–
ACAGCUGAAGGAUAUACUUGGAAAAAAAAAAAAAAAAAAAAACAUGAGGAUCACCCAUGUAGAAGGUCAGCUGA,52.9,78.5,–,–
ACAUAAAUUCGAGGAUAUCGGUGAUAUAAUUUACGAGAAGGCGAUAAAAGUUAUAAACUUAUAGACAUGAGGAUCACCCAUGUA,–,–,31,30.6
ACAUACAUUCGAGGAUAUCGGUGAACAAAUUAACGAGAAGGCGAUAUAAUUUUUAAUCUUAUGAACAUGAGGAUCACCCAUGUA,–,–,22.3,20.4
ACAUACUUUCGAGGAUAUCGGUGAUAAUUUUUACGAGAAGGCGAUAAAAGAUAUAAUCUUAUAGACAUGAGGAUCACCCAUGUA,–,–,30.5,26.4
ACAUGAGGAUCACCCAUGUACAUGGGUUUAAUUGUGUGUUACGAGGAUAUGUAUUUGAAUUUACAACAGAAGGUGUAUUACUGU,811,610,–,–
ACAUGAGGAUCACCCAUGUAGAAUGAAGAAGGUGGAUACUUGUGACUCACCCAUGUACAUAGGACUAAGGAUAUUCUAAUAAUU,–,–,25.1,23
ACAUGAGGAUCACCCAUGUAUUCAUAGGAUAUACUACAUGAGUUUCAUUCAUGUAAACUUGUAUUGUAGAAGGAUGUUACAUGU,16.4,19.2,–,–
ACAUGAGGAUCACCCAUGUGGACAUAGGAUAUUGGUGGUCAGGCGUGUUAUACAGGAUAGGUCUGCGAGAAGGGUGUGCGUUGC,–,–,84.9,75
ACAUGAGGAUCACCCAUGUGGAGUGAAGAAGGUGGUUACUUAAGACUCUCCCAUGUACUUAGGACUGAGGAUAUUCUAAUAUUU,–,–,82.3,45.9
ACAUGAGGAUCACCCAUGUUGAUAGUAGAAGGGACAGAGAAGAAGAAACAUGAGGAUCACCCAUGUCAGGAUAUGCGAAUUGGA,–,–,36.4,33.6
ACAUGAGGAUCACCCAUGUUGCGAGUAGAAGGCUAUAAGAAACGGGAUGAAGAAAUCCACGCAAUAGAGGAUAUACGAAUUGGA,–,–,12.1,7.78
ACAUGCAUAGCGAUAUGAUCGAGAGAUCAUGUCGAAAAUUUUAGAAGGACAUGAGGAUCACCCAUGUAGGAUAUGGGAGCAUGA,–,–,62.6,16.3
ACAUGCAUAGCGAUAUGAUCGAGAGAUCAUGUCGCUAAAGUUAGAAGGACAUGAGGAUCACCCAUGUAGGAUAUGGGUGCAUGA,–,–,641,48.7
ACAUGGAAGCAGGAUAUGCUUGUAUAAUUGUUUGCAGAAGGGCUAACAUGAGGAUCACCCAUGUAAGAGGUCUA,16.2,25.8,–,–
ACAUGGUAGUAGAAGGGUAUUACUUUAGAAUCAACCAUUAGUUUAUUUUAUACAGGAUAUGCUAACAUGAGGAUCACCCAUGUU,10.4,8.25,–,–
ACAUUCUUUCGAGGAUAUCGGUGAUUAAUUUUACGAGAAGGCGAUUUAAGAUAUAAUAUUUUAGACAUGAGGAUCACCCAUGUA,–,–,26.1,24.1
ACAUUGUUACAGGAUAUCGUUGGUUUUAUCCUGCGAGAAGGGUAUACAUGAGGAUCACCCAUGUUAUCCUCAUU,18.7,21.8,–,–
ACAUUUAAUACAGGAUAUGUAUGUAUACAAUAGAUUGGUUUUAUCACAUCAACAGAAGGGUAGAACAUGAGGAUCACCCAUGUA,–,–,114,79.8
ACAUUUGGAGGAUAUACCGCUAAGUCAAAUGCAGACCUCCCACAUGAGGAUCACCCAUGUAGAAGGUCAUCUGG,17.1,17.6,–,–
ACCAUUUACUAAUUAUCUAUACAUGAGGAUCACCCAUGUUAAGAGGAUAUCAUCGUUCGCCGCGAUGAGAAGGCUUAGCAUUCG,48.8,154,–,–
ACCUAUUUGGAGAAGGCCAGAAUGAUUAGGCUAAGGCGUGAUCCUGCAUGGAGGAUAUCCAAAACAUGAGGAUCACCCAUGUUC,–,–,130,71.2
ACCUCACAUGAGGAUCACCCAUGUCAGGAUAUACAAACCGUGAUAAGACACGGUCGUAGUAGAAGGGACUAUGG,69.5,24.9,–,–
ACCUUACAUGAGGAUCACCCAUGUCAGGAUAUCUCGGGCGACCGAGGGCCGGCCGCCCAGAGAAGGGACGAGGA,12.5,13.9,–,–
ACCUUACAUGAGGAUCACCCAUGUCAGGAUAUCUCGGGCGGCUGAGGACCAGCCGCCCAGAGAAGGGACGAGGA,14.7,15.3,–,–
ACGACGAAAGUCGAACGAUGUACGAGAAGGACAUGAGGAUCACCCAUGUUAUCUGUUAUAGACAUGUAGGAUAUCGUACAUCGA,8.25,26.8,–,–
